Screening data deposited in PubChem BioAssay by The Scripps Research Institute Molecular Screening Center.
OX1R antag-1: antagonists of human orexin 1 receptor (OX1R). AID 485270, 2010. actives 1.8% (n = 330,000). OX1R-expressing cells, FRET antagonist read-out. Orexin/Hypocretin receptor type 1 (Homo sapiens), O43613. inhibition, % at 6.6 µM; in the data active = inhibition mostly above about 38%, no sharp cut-off; inactive = mostly below about 40%;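 note: 0% = agonist challenge alone and 100% = reference antagonist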
TAAR1 agonist: human TAAR1 agonists, primary screen, Fluo-8 calcium fluorescence, CHO RD-HGA16 cells. vehicle wells 0%, saturating PEA agonist 100%. activation, % at 3 µM. Trace amine-associated receptor 1 (Homo sapiens), Q96RJ0. AID 624467, 2012. actives 0.99% (n = 360,000);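 active = activation above the mean activation of all test compounds in the run plus 3 SD, cut at about 38% in these data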
Target sequence (Q96RJ0 whole entry, looked up): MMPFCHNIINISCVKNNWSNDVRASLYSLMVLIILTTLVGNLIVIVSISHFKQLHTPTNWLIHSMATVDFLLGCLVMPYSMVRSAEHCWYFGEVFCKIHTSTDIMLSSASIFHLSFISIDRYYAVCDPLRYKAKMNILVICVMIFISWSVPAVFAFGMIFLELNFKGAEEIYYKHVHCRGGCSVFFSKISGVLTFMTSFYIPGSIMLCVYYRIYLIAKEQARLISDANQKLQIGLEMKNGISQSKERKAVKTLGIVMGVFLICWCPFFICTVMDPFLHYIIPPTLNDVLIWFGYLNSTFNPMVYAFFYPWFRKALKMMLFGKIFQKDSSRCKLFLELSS
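Signal – calcium-sensitive Fluo-8 signal, excitation 470-495, emission 515-575 nm · System – RD-HGA16 (CHO) cells co-expressing Gα16 and hTAAR1 · Incubation – 17-24 h seeding, 75 min 37 °C dye, 30 min RT · Compound dosing – 3 µM single concentration · Repeats – no replicates (n 1)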
CHO parental Ca: ATP-evoked calcium signal inhibitors, parental CHO, primary screen, counter-screen for OX1R antagonist project, cell-based, fluorescence, Fluo-8 calcium dye | parental CHO-K1, ATP-induced calcium, Fluo-8 fluorescence | inhibition, % at 5.6 µM | actives 0.63% (n = 330,000) | AID 463079, 2010;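 active = inhibition above that plate's mean sample inhibition plus 3 SD, cut at about 26% in these data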;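 note: 0% = ATP-challenged DMSO wells and 100% = DMSO wells without ATP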
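Test system: parental CHO cells; detection: calcium-sensitive Fluo-8 fluorescence; evaluation: percent inhibition of calcium signal; also added: ATP as calcium-mobilizing challenge; repeats: one well per compound; control set: ATP-challenged DMSO wells low, unchallenged DMSO wells high; compound: single nominal dose of 5.6 µM per compound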
OX1R antag-2: OX1R (HCRTR1) antagonists, primary screen, fluorescence, CHO/OX1R cells, Fluo-8 calcium, orexin A | inhibition, % at 5 µM | actives 0.43% (n = 330,000) | Orexin/Hypocretin receptor type 1 (Homo sapiens), O43613 | AID 434989, 2010 | Fluo-8 calcium fluorescence;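 active = inhibition above its plate's threshold, mean inhibition of all tested compounds on the plate plus 3 SD, cut at about 37% in these data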;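 note: 0% = orexin A challenge wells and 100% = SB-334867-A antagonist wells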
TAAR1 antagonist: human TAAR1 antagonists, primary screen, Fluo-8 calcium fluorescence, CHO RD-HGA16 cells. Trace amine-associated receptor 1 (Homo sapiens), Q96RJ0. antagonist. inhibition, % at 3 µM. actives 1.5% (n = 360,000). AID 624466, 2012;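 active = inhibition above a per-plate cutoff, the mean inhibition of test compounds on that plate plus 3 SD, cut at about 49% in these data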;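 note: 0% = DMSO plus EC80 beta-PEA response and 100% = DMSO alone without agonist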
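test system = CHO RD-HGA16 cells bearing hTAAR1 | replication = singlicate | controls = DMSO-only wells and EC80 β-PEA-stimulated wells | reagent = EC80 β-phenethylamine stimulus | read-out basis = percent inhibition of PEA-evoked calcium signal, max/basal emission ratio | schedule = seeding 17-24 h prior, 75-min 37 °C, 30-min RT dye loading | signal = kinetic Fluo-8 calcium fluorescence measurement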
* = called active by the depositor; nt = no result given. Most compounds without a hit are left out; they make up all but 3.9% or so of the library.

SMILES	OX1R antag-1	TAAR1 agonist	CHO parental Ca	OX1R antag-2	TAAR1 antagonist
CCC(C)(C(=O)Nc1ccc(OC)cc1)N(C)C(=O)Cn1nnnc1N (centres undefined)	21	-1	4	-14	-15
COc1ccc(Cc2nnc(NC(=O)CSc3ccc(C)cc3)s2)cc1OC	11	112*	-42	-62	87*
O=C(c1ccc([N+](=O)[O-])cc1)N1CCN(C(=O)c2cccs2)CC1	50*	4	-5	-10	7
Cc1ccc(C)c2c1cc(C)c1nnc(SCC(=O)Nc3nc4c(s3)CCCC4)n12	15	0	-19	-19	-21
Cc1ccc(-c2c(NCCc3ccccc3)c(=O)c2=O)cc1	-5	2	-4	-6	-5
COc1ccc(OC)c(NC(=O)CSc2ncnc3c2cnn3-c2ccccc2Cl)c1	45	nt	53*	52*	nt
O=c1ccc2cccc([N+](=O)[O-])c2[nH]1	nt	1	nt	nt	-7
Cc1ccc(-c2noc(CCCC(=O)NC3CCCCC3)n2)cc1	9	-1	40*	-7	9
CC(C)C1C(=O)N(Cc2cn(CC3CCCCC3)nn2)CCS(=O)(=O)N1Cc1ccc(-c2cccc(CO)c2)cc1 (centres undefined)	nt	3	nt	nt	16
CC(C)[C@H](NC(=O)[C@H](C)NC(=O)OC(C)(C)C)C(=O)N1CCC2CCN(Cc3ccccc3)CC21 (some centres undefined)	nt	0	nt	nt	-18
O=C(NCC[C@H]1CC[C@H](NS(=O)(=O)c2ccccc2F)[C@@H](CO)O1)c1ccc(F)cc1	nt	2	nt	nt	-8
CCc1nc2ccc(C(=O)Nc3cccc(NS(C)(=O)=O)c3)cn2c1N(C)C(=O)c1cccc(OC)c1	nt	3	nt	nt	12
CCN1CCN(C2=C(NS(=O)(=O)c3ccc(C)cc3)C(=O)c3ccccc3C2=O)CC1	61*	0	-11	-8	-3
O=[N+]([O-])c1ccc(NN=C(Oc2ccccc2)c2ccc([N+](=O)[O-])cc2)cc1	nt	5	nt	nt	5
COc1ccc(-c2n[nH]c(C(F)(F)F)c2-c2cc3ccccc3o2)c(O)c1	2	7	78*	52*	-16
COc1ccccc1Nc1ccc(NC(=O)c2cccc([N+](=O)[O-])c2C)cc1	7	-1	-8	-3	51*
O=C(N[C@@H](Cc1ccccc1)C(=O)OCc1ccccc1)c1nc[nH]c1C(=O)N1CCN(c2ccccc2)CC1	8	12	27	19	52*
Cc1ccc(S(=O)(=O)N(C)[C@H]2C[C@H]3c4[nH]c5c(-c6ccccc6)cccc5c4CCN3C(=O)[C@H]2[C@H](C)O)cc1	nt	3	nt	nt	44
COC(=O)C1=C(C)N(Cc2ccccc2C(F)(F)F)C(=NCc2ccc(OC)cc2)NC1c1ccc(C(F)(F)F)cc1 (centres undefined)	nt	9	nt	nt	2
COC(=O)CCCC1=CC2=CC(=O)C(C)(OC(=O)c3cccs3)C(=O)C2=CN1CCCOC(C)C (centres undefined)	63*	2	-13	-24	-9
Cc1ccc2nc(C(O)C(O)c3nc4ccc(C)cc4[nH]3)[nH]c2c1 (centres undefined)	-14	38*	-27	-24	-7
NC1=NC[C@H](Cc2ccccc2)N1CCCCC1CCCCC1	-12	33	74*	75*	58*
Cc1cc(S(=O)(=O)Nc2ncnc3sccc23)ccc1F	nt	1	nt	nt	-39
CN(C)c1ccc(/C=C/C(=O)c2ccc3c(c2)OCO3)cc1	11	27	48*	112*	40
CC(C)CC(NC(=O)OCc1ccccc1)C(=O)NCC(=O)NCC(=O)OCc1ccccc1 (centres undefined)	nt	1	nt	nt	-15
CCC1Sc2ccc(S(=O)(=O)CCC(=O)Nc3ccc(C(=O)OC)cc3)cc2NC1=O (centres undefined)	-4	2	100*	-22	22
C[C@H]1[C@@H](c2ccccc2)Oc2c(Cl)cccc2S(=O)(=O)N1C	nt	0	nt	nt	13
O=S(=O)(c1ccccc1)N(CC1CO1)c1cccc2ccccc12 (centres undefined)	67*	-2	-16	12	3
Cc1ccc(S(=O)(=O)Cc2cc(F)c([N+](=O)[O-])cc2[N+](=O)[O-])cc1	41*	nt	57*	60*	nt
